{
  "source": "ChEMBL document CHEMBL3232832",
  "about": "“Derivatives of dibenzothiophene for positron emission tomography imaging of α7-nicotinic acetylcholine receptors” (J Med Chem, 2013)",
  "key": {"[1]": {"test_system": "Cerebellum", "test": "Drug uptake in CD-1 mouse cerebellum at 0.07 mCi, iv after 90 mins co-administered with 3 mg/kg SSR180711", "assay_type": "ADME, organism-based", "set-up": "dose 3 mg/kg, route intravenous", "details": "in vivo, 1.5 h; call rule not given here", "procedure,_shortened": "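Male CD-1 mice (25–30 g), three per dose. Blocker in saline:ethanol 9:1 pH 5.5, given i.v. with [18F] radiotracer (70 µCi, SA 7900 mCi/µmol). Blocker doses 0, 0.02, 0.2, 1 and 3 mg/kg. Regions dissected 90 min later and gamma counted. Expressed as %ID/g, mean ± SD.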"}, "[2]": {"test_system": "Hippocampus", "test": "Drug uptake in CD-1 mouse hippocampus at 70 uCi, iv administered 10 mins post spiperone challenge measured after 90 mins", "assay_type": "ADME, organism-based", "details": "in vivo, 1.5 h", "procedure,_shortened": "(§1)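 Male CD-1 mice, n=3. Drug at 2 mg/kg s.c. in saline:DMSO 5:1, with vehicle controls. [18F] radiotracer (70 µCi, SA ~14000 mCi/µmol) given i.v. 10 min later. Regions harvested 90 min after tracer, gamma counted, expressed as %ID/g. Compared by single-factor ANOVA.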"}, "[3]": {"test_system": "Cortex", "test": "Drug uptake in CD-1 mouse cortex at 70 uCi, iv administered 10 mins post SSR180711 challenge measured after 90 mins", "assay_type": "ADME, organism-based", "details": "in vivo, 1.5 h"}, "[4]": {"test": "Drug uptake in CD-1 mouse superior and inferior colliculus at 70 uCi, iv administered 10 mins post SSR180711 challenge measured after 90 mins", "assay_type": "ADME, organism-based", "details": "in vivo, 1.5 h", "procedure,_shortened": "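Male CD-1 mice given the selective α7 partial agonist as positive control, 2 mg/kg s.c. in saline:DMSO 5:1 (0.1 mL), 10 min before i.v. [18F]tracer (70 µCi, ~14000 mCi/µmol, 0.2 mL). Controls received vehicle. Brain regions dissected at 90 min and gamma-counted. %ID/g, mean ± SD, n=3; ANOVA.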"}, "[5]": {"test_system": "Cortex", "test": "Drug uptake in CD-1 mouse cortex at 70 uCi, iv administered 10 mins post SCH23390 challenge measured after 90 mins", "assay_type": "ADME, organism-based", "details": "in vivo, 1.5 h", "procedure,_shortened": "as §1"}, "[6]": {"test_system": "Thalamus", "test": "Drug uptake in CD-1 mouse thalamus at 70 uCi, iv followed by compound washout by gamma-counting analysis", "assay_type": "ADME, organism-based", "details": "in vivo", "procedure,_shortened": "(§2)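 Male CD-1 mice (25–30 g) given [18F]radioligand i.v. into a lateral tail vein (70 µCi, 8000–12000 mCi/µmol, in 0.2 mL saline). Killed by cervical dislocation at various times, three per time point. Brains dissected on ice; regions weighed and gamma-counted with injectate standards. Result as %ID/g.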"}, "[7]": {"test_system": "Hippocampus", "test": "Drug uptake in CD-1 mouse hippocampus at 70 uCi, iv administered 10 mins post ketanserin challenge measured after 90 mins", "assay_type": "ADME, organism-based", "details": "in vivo, 1.5 h", "procedure,_shortened": "as §1"}, "[8]": {"test_system": "Brain", "test": "Drug uptake in CD-1 mouse other brain region at 70 uCi, iv administered 10 mins post SCH23390 challenge measured after 90 mins", "assay_type": "ADME, organism-based", "details": "in vivo, 1.5 h", "procedure,_shortened": "as §1"}, "[9]": {"test_system": "Hippocampus", "test": "Drug uptake in CD-1 mouse hippocampus at 70 uCi, iv after 90 mins in presence of cytisine", "assay_type": "ADME, organism-based", "details": "in vivo, 1.5 h", "procedure,_shortened": "(§3)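 Male CD-1 mice, n=3. […] [18F] radiotracer (70 µCi, SA ~14000 mCi/µmol) given i.v. 5 min later. Regions harvested at 90 min, gamma counted, expressed as %ID/g.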"}, "[10]": {"test_system": "Striatum", "test": "Drug uptake in CD-1 mouse striatum at 70 uCi, iv followed by compound washout by gamma-counting analysis", "assay_type": "ADME, organism-based", "details": "in vivo", "procedure,_shortened": "as §2"}, "[11]": {"test": "Drug uptake in CD-1 mouse superior and inferior colliculus at 70 uCi, iv administered 10 mins post spiperone challenge measured after 90 mins", "assay_type": "ADME, organism-based", "details": "in vivo, 1.5 h", "procedure,_shortened": "(§4)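 Male CD-1 mice (25–30 g). […] Brains removed 90 min later and dissected on ice. Regions weighed and gamma-counted against injectate standards. Result as %ID/g, mean ± SD, n=3; ANOVA versus controls.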"}, "[12]": {"test_system": "Cortex", "test": "Drug uptake in CD-1 mouse cortex at 70 uCi, iv administered 10 mins post ondansetron challenge measured after 90 mins", "assay_type": "ADME, organism-based", "details": "in vivo, 1.5 h", "procedure,_shortened": "as §1"}, "[13]": {"test": "Drug uptake in CD-1 mouse superior and inferior colliculus at 70 uCi, iv after 90 mins in presence of cytisine", "assay_type": "ADME, organism-based", "details": "in vivo, 1.5 h"}, "[14]": {"test_system": "Nucleic Acid", "test": "Ratio of drug uptake from cortex to cerebellum in CD-1 mouse after 90 mins", "assay_type": "ADME, tissue-based", "details": "1.5 h"}, "[15]": {"test_system": "Brain", "test": "Drug uptake in CD-1 mouse other brain region at 70 uCi, iv administered 10 mins post SSR180711 challenge measured after 90 mins", "assay_type": "ADME, organism-based", "details": "in vivo, 1.5 h"}, "[16]": {"test_system": "Cerebellum", "test": "Drug uptake in CD-1 mouse cerebellum at 70 uCi, iv administered 10 mins post SCH23390 challenge measured after 90 mins", "assay_type": "ADME, organism-based", "details": "in vivo, 1.5 h", "procedure,_shortened": "as §1"}, "[17]": {"test_system": "Nucleic Acid", "test": "Ratio of drug uptake from hippocampus to cerebellum in CD-1 mouse after 90 mins", "assay_type": "ADME, nucleic-acid assay", "details": "1.5 h"}, "[18]": {"test_system": "Hippocampus", "test": "Drug uptake in CD-1 mouse hippocampus at 70 uCi, iv followed by compound washout by gamma-counting analysis", "assay_type": "ADME, organism-based", "details": "in vivo", "procedure,_shortened": "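Male CD-1 mice (25–30 g), three per time point. [18F] radiotracer (70 µCi, SA 8000–12000 mCi/µmol, in 0.2 mL saline) given by tail vein. Killed at several times up to 90 min. Dissected regions weighed and gamma counted against injectate standards, giving %ID/g.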"}, "[19]": {"test_system": "Cortex", "test": "Drug uptake in CD-1 mouse cortex at 70 uCi, iv administered 10 mins post naltrindole challenge measured after 90 mins", "assay_type": "ADME, organism-based", "details": "in vivo, 1.5 h", "procedure,_shortened": "as §1"}, "[20]": {"test_system": "Hippocampus", "test": "Drug uptake in CD-1 mouse hippocampus at 70 uCi, iv after 90 mins in presence of nicotine", "assay_type": "ADME, organism-based", "details": "in vivo, 1.5 h", "procedure,_shortened": "as §3"}, "[21]": {"test_system": "Hippocampus", "test": "Drug uptake in CD-1 mouse hippocampus at 70 uCi, iv administered 10 mins post ondansetron challenge measured after 90 mins", "assay_type": "ADME, organism-based", "details": "in vivo, 1.5 h", "procedure,_shortened": "as §1"}, "[22]": {"test": "Drug uptake in CD-1 mouse superior and inferior colliculus at 70 uCi, iv administered 10 mins post ketanserin challenge measured after 90 mins", "assay_type": "ADME, organism-based", "details": "in vivo, 1.5 h", "procedure,_shortened": "as §4"}, "[23]": {"test_system": "Cortex", "test": "Drug uptake in CD-1 mouse cortex at 70 uCi, iv after 90 mins in presence of nicotine", "assay_type": "ADME, organism-based", "details": "in vivo, 1.5 h", "procedure,_shortened": "as §3"}, "[24]": {"test_system": "Cerebellum", "test": "Drug uptake in CD-1 mouse cerebellum at 0.07 mCi, iv after 90 mins in presence of 7-(1,4-Diazabicyclo[3.2.2]nonan-4-yl)-2-fluorodibenzo[b,d]-thiophene 5,5-Dioxide", "assay_type": "ADME, organism-based", "details": "in vivo, 1.5 h", "procedure,_shortened": "(§5)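 Male CD-1 mice, n=3. [18F] radiotracer (70 µCi, 0.2 mL) given i.v. together with unlabeled blocker in saline pH 5.5. Brain regions dissected at 90 min, gamma counted, expressed as %ID/g.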"}, "[25]": {"test_system": "Hippocampus", "test": "Drug uptake in CD-1 mouse hippocampus at 70 uCi, iv administered 10 mins post SCH23390 challenge measured after 90 mins", "assay_type": "ADME, organism-based", "details": "in vivo, 1.5 h", "procedure,_shortened": "as §1"}, "[26]": {"test_system": "Cerebellum", "test": "Drug uptake in CD-1 mouse cerebellum at 0.07 mCi, iv after 90 mins in presence of 3-(1,4-Diazabicyclo[3.2.2]nonan-4-yl)-6-fluorodibenzo[b,d]thiophene 5,5-Dioxide", "assay_type": "ADME, organism-based", "details": "in vivo, 1.5 h", "procedure,_shortened": "as §5"}, "[27]": {"test": "Drug uptake in CD-1 mouse superior and inferior colliculus at 70 uCi, iv administered 10 mins post naltrindole challenge measured after 90 mins", "assay_type": "ADME, organism-based", "details": "in vivo, 1.5 h", "procedure,_shortened": "as §4"}, "[28]": {"test_system": "Brain", "test": "Drug uptake in CD-1 mouse other brain regions at 70 uCi, iv after 90 mins in presence of nicotine", "assay_type": "ADME, organism-based", "details": "in vivo, 1.5 h"}, "[29]": {"test_system": "Brain", "test": "Drug uptake in CD-1 mouse other brain region at 70 uCi, iv administered 10 mins post ondansetron challenge measured after 90 mins", "assay_type": "ADME, organism-based", "details": "in vivo, 1.5 h", "procedure,_shortened": "as §4"}},
  "data": [
    {"smiles": "O=S1(=O)c2cc(N3CCN4CCC3CC4)ccc2-c2cccc([18F])c21", "values": [
      {"measurement": "Drug uptake", "setting": "[1]", "value": "Not Active"},
      {"measurement": "Drug uptake", "setting": "[2]", "value": "Active"},
      {"measurement": "Drug uptake", "setting": "[3]", "value": "Not Active"},
      {"measurement": "Drug uptake", "setting": "[4]", "value": "Not Active"},
      {"measurement": "Drug uptake", "setting": "[5]", "value": "Active"},
      {"measurement": "Drug uptake", "setting": "[6]", "value": "Active"},
      {"measurement": "Drug uptake", "setting": "[7]", "value": "Active"},
      {"measurement": "Drug uptake", "setting": "[8]", "value": "Active"},
      {"measurement": "Drug uptake", "setting": "[9]", "value": "Not Active"},
      {"measurement": "Drug uptake", "setting": "[10]", "value": "Active"},
      {"measurement": "Drug uptake", "setting": "[11]", "value": "Active"},
      {"measurement": "Drug uptake", "setting": "[12]", "value": "Active"},
      {"measurement": "Drug uptake", "setting": "[13]", "value": "Not Active"},
      {"measurement": "Ratio", "setting": "[14]", "value": 5.3},
      {"measurement": "Drug uptake", "setting": "[15]", "value": "Not Active"},
      {"measurement": "Drug uptake", "setting": "[16]", "value": "Active"},
      {"measurement": "Ratio", "setting": "[17]", "value": 5.5},
      {"measurement": "Drug uptake", "setting": "[18]", "value": "Active"},
      {"measurement": "Drug uptake", "setting": "[19]", "value": "Active"},
      {"measurement": "Drug uptake", "setting": "[20]", "value": "Not Active"},
      {"measurement": "Drug uptake", "setting": "[21]", "value": "Active"},
      {"measurement": "Drug uptake", "setting": "[22]", "value": "Active"},
      {"measurement": "Drug uptake", "setting": "[23]", "value": "Not Active"},
      {"measurement": "Drug uptake", "setting": "[24]", "value": "Active"},
      {"measurement": "Drug uptake", "setting": "[25]", "value": "Active"},
      {"measurement": "Drug uptake", "setting": "[26]", "value": "Active"},
      {"measurement": "Drug uptake", "setting": "[27]", "value": "Active"},
      {"measurement": "Drug uptake", "setting": "[28]", "value": "Not Active"},
      {"measurement": "Drug uptake", "setting": "[29]", "value": "Active"}
    ]}
  ]
}
